# Reference: ChEMBL document CHEMBL1134286, “Novel erythromycin derivatives with aryl groups tethered to the C-6 position are potent protein synthesis inhibitors and active against multidrug-resistant respiratory pathogens” (J Med Chem, 2001)
# Columns and labels:
# Assay type in all cases: functional
# Staphylococcus aureus [1] = experiment: Minimum inhibitory concentration against Staphylococcus aureus ATCC 6538PEry-S; conditions: ATCC 6538P
# Summary of the method: (§1)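 MICs were determined by agar dilution following National Committee for Clinical Laboratory Standards recommendations. Values are in µg/mL.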
# [2] = Minimum inhibitory concentration against Haemophilus influenzae DILL Amp-R; summary of the method: as §1
# Streptococcus pneumoniae [3] = experiment: Minimum inhibitory concentration against Streptococcus pneumoniae 5649 efflux; summary of the method: as §1
# Staphylococcus aureus [4] = experiment: Minimum inhibitory concentration against Staphylococcus aureus A 5177 MLSB-i; summary of the method: as §1
# [5] = Minimum inhibitory concentration against Streptococcus pyogenes EES 61 Ery-S; summary of the method: as §1
# Staphylococcus aureus [6] = experiment: Minimum inhibitory concentration against Staphylococcus aureus A 5278 MLSB-c; summary of the method: as §1
# [7] = Minimum inhibitory concentration against Streptococcus pneumoniae 5737 MLSB; summary of the method: as §1
# [8] = Minimum inhibitory concentration against Streptococcus pyogenes PIU2548 efflux; summary of the method: as §1
# [9] = Minimum inhibitory concentration against Streptococcus pyogenes 930MLSB; summary of the method: as §1
# Streptococcus pneumoniae [10] = experiment: Minimum inhibitory concentration against Streptococcus pneumoniae ATCC 6303 Ery-S; summary of the method: as §1
SMILES,MIC (Staphylococcus aureus [1]) [µg/mL],MIC [2] [µg/mL],MIC (Streptococcus pneumoniae [3]) [µg/mL],MIC (Staphylococcus aureus [4]) [µg/mL],MIC [5] [µg/mL],MIC (Staphylococcus aureus [6]) [µg/mL],MIC [7] [µg/mL],MIC [8] [µg/mL],MIC [9] [µg/mL],MIC (Streptococcus pneumoniae [10]) [µg/mL]
CC[C@H]1OC(=O)[C@H](C)C(=O)[C@H](C)[C@@H](O[C@@H]2O[C@H](C)C[C@H](N(C)C)[C@H]2O)[C@](C)(OC/C=C/c2cnc3ccccc3c2)C[C@@H](C)C(=O)[C@H](C)[C@H]2N(C)C(=O)O[C@]12C,0.1,4,0.25,0.1,0.015,> 100,1,0.25,4,0.03
CC[C@H]1OC(=O)[C@H](C)C(=O)[C@H](C)[C@@H](O[C@@H]2O[C@H](C)C[C@H](N(C)C)[C@H]2O)[C@](C)(OCC2CC2c2cnc3ccccc3c2)C[C@@H](C)C(=O)[C@H](C)[C@H]2NC(=O)O[C@@]21C (some centres undefined),0.05,–,0.5,0.05,0.03,> 100,32,0.25,4,0.03
CC[C@H]1OC(=O)[C@H](C)C(=O)[C@H](C)[C@@H](O[C@@H]2O[C@H](C)C[C@H](N(C)C)[C@H]2O)[C@](C)(OC/C=C/c2ccc3ccccc3c2)C[C@@H](C)C(=O)[C@H](C)[C@H]2NC(=O)O[C@@]21C,0.1,16,1,0.1,0.015,> 100,> 128,1,16,0.015
CC[C@H]1OC(=O)[C@H](C)[C@@H](O[C@H]2C[C@@](C)(OC)[C@@H](O)[C@H](C)O2)[C@H](C)[C@@H](O[C@@H]2O[C@H](C)C[C@H](N(C)C)[C@H]2O)[C@](C)(OC/C=C/c2ccccc2)C[C@@H](C)C(=O)[C@H](C)[C@@H](O)[C@]1(C)O,0.39,4,4,6.2,0.03,> 100,32,16,32,0.06
CC[C@H]1OC(=O)[C@H](C)C(=O)[C@H](C)[C@@H](O[C@@H]2O[C@H](C)C[C@H](N(C)C)[C@H]2O)[C@](C)(OCCNCc2ccccc2)C[C@@H](C)C(=O)[C@H](C)[C@@H](O)[C@]1(C)O,3.1,16,4,1.56,0.5,> 100,> 64,4,> 64,0.25
CC[C@H]1OC(=O)[C@H](C)C(=O)[C@H](C)[C@@H](O[C@@H]2O[C@H](C)C[C@H](N(C)C)[C@H]2O)[C@](C)(OC/C=C/c2ccc3cccnc3c2)C[C@@H](C)C(=O)[C@H](C)[C@H]2NC(=O)O[C@@]21C,0.05,4,0.5,0.05,0.03,> 100,4,1,> 128,0.03
CC[C@H]1OC(=O)[C@H](C)C(=O)[C@H](C)[C@@H](O[C@@H]2O[C@H](C)C[C@H](N(C)C)[C@H]2O)[C@](C)(OC/C=C/c2ccccc2)C[C@@H](C)C(=O)[C@H](C)[C@@H](O)[C@]1(C)O,1.56,128,2,1.56,0.25,> 100,64,2,64,1
CC[C@H]1OC(=O)[C@H](C)C(=O)[C@H](C)[C@@H](O[C@@H]2O[C@H](C)C[C@H](N(C)C)[C@H]2O)[C@](C)(OC/C=C/c2cnc3ncccc3c2)C[C@@H](C)C(=O)[C@H](C)[C@H]2NC(=O)O[C@@]21C,0.05,2,2,0.05,0.03,> 100,0.5,2,0.5,0.03
CC[C@H]1OC(=O)[C@H](C)C(=O)[C@H](C)[C@@H](O[C@@H]2O[C@H](C)C[C@H](N(C)C)[C@H]2O)[C@](C)(OC/C=C/c2cccnc2)C[C@@H](C)C(=O)[C@H](C)[C@H]2NC(=O)O[C@@]21C,0.1,8,0.5,0.1,0.03,> 100,> 128,0.5,> 128,0.03
C=CCO[C@]1(C)C[C@@H](C)C(=O)[C@H](C)[C@H]2N(CCN(C)C)C(=O)O[C@]2(C)[C@@H](CC)OC(=O)[C@H](C)C(=O)[C@H](C)[C@H]1O[C@@H]1O[C@H](C)C[C@H](N(C)C)[C@H]1O,6.2,64,2,6.2,0.5,> 100,> 128,4,> 128,1
CC[C@H]1OC(=O)[C@H](C)C(=O)[C@H](C)[C@@H](O[C@@H]2O[C@H](C)C[C@H](N(C)C)[C@H]2O)[C@](C)(OCCNCCCc2cnc3ccccc3c2)C[C@@H](C)C(=O)[C@H](C)[C@H]2NC(=O)O[C@@]21C,0.2,4,2,0.39,0.03,> 100,2,2,> 100,0.03
